From ChEMBL document CHEMBL4382292, “Discovery of a Novel cGAMP Competitive Ligand of the Inactive Form of STING” (ACS Med Chem Lett, 2019) come the findings set out here.

In general, Papp refers to the rate of passage across a membrane or cell layer, normalised by area and donor concentration. As usually defined, the solubility is the dissolved amount per volume that the medium holds. A higher solubility goes with a readily soluble substance. Usually IC50 stands for the concentration at which inhibition is half-maximal.

The nature of series [1]: Intrinsic clearance in human hepatocytes after 120 mins by LC-MS/MS analysis. It is filed as ADME, cell-based, Hepatocyte. The settings on record: read-out: CLH.
A short description of series [2]: Apparent permeability in MDCK cells. The settings on record: dog. It is filed as ADME, cell-based, Canis lupus familiaris.
The nature of series [3]: Intrinsic clearance in rat hepatocytes after 120 mins by LC-MS/MS analysis. In kind it is ADME, cell-based, Hepatocyte. The settings on record: read-out: CLH.
Series [4] is described as follows: Clearance in rat at 0.5 mg/kg, iv or 1 mg/kg, po. It is filed as ADME, organism-based. The settings on record: in vivo. Put shortly:
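Rat dosed iv at 0.5 mpk or po at 1 mpk, each as a solution in PEG400/H2O (60:40 (v/v)).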

Series [5] is described as follows: Solubility of the compound in FaSSIF solution at 100 uM after overnight incubation by UPLC/DAD analysis. It is filed as physicochemical.
Series [6] deals with Stimulator of interferon genes protein (Homo sapiens, UniProt Q86WV6). The experiment in a line: Displacement of [3H]cGAMP from full length human HAQ STING expressed in Trichopulsia ni membranes preincubated for 30 mins followed by [3H]cGAMP addition and measured after 60 mins by scintillation counting method. In kind it is cell membranes. In general terms: In a radioligand displacement assay an active substance lowers the binding of a labelled ligand.

Values after ≈ are worked out from the molar mass of the structure shown.

Stimulator of interferon genes protein, sequence (Q86WV6 whole entry, looked up): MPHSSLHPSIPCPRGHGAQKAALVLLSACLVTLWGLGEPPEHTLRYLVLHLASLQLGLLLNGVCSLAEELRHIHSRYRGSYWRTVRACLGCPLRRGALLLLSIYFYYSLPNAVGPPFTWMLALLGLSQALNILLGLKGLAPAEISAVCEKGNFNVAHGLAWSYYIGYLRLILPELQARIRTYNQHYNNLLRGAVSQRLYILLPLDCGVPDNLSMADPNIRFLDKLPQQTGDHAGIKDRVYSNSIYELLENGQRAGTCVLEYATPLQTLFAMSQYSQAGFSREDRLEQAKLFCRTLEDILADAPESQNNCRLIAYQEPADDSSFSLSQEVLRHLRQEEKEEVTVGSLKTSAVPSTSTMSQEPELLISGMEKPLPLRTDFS

`CC(C)(C)c1ccc(N2C(=O)c3ccccc3[C@H](C(=O)O)[C@H]2c2ccc3c(c2)OCCO3)cc1Cl`: the CLint scaled in series [1] was 28 mL/min/kg; in series [3], 158 mL/min/kg. The Papp in series [2] came to 9 ×10⁻⁶ cm/s. Further, the clearance in series [4] came to 38 mL/min/kg. The compound further showed a solubility at 100 µM in series [5] of 151 µM (≈ 74.3 µg/mL).

As to `CC(C)(C)c1ccc(N2C(=O)c3cc(F)ccc3[C@H](CC(=O)O)[C@H]2c2ccc3c(c2)OCCO3)cc1Cl`, the CLint scaled in series [1] stood at 31 mL/min/kg; in series [3] it was 240 mL/min/kg. Also, in series [2], the apparent permeability coefficient (Papp) is 18 ×10⁻⁶ cm/s. In addition, in series [4], the clearance came out at 45 mL/min/kg. In series [5], this compound yielded a solubility at 100 µM of 187 µM (≈ 98 µg/mL).

With `O=C(O)[C@H]1c2ccccc2C(=O)N(c2ccc3c(c2)CCC3)[C@@H]1c1ccc(Oc2ccccc2)cc1` (racemic), the IC50 in series [6] was more than 20 µM.

As for `O=C(O)[C@H]1c2ccccc2C(=O)N(c2ccc3c(c2)CCC3)[C@@H]1c1ccc2c(c1)OC(F)(F)O2` (racemic), the IC50 in series [6] is more than 20 µM.

Consider `N#Cc1ccc([C@@H]2[C@@H](C(=O)O)c3ccccc3C(=O)N2c2ccc3c(c2)CCC3)cc1` (racemic), for which, in series [6], the IC50 was more than 20 µM.

As for `CC(C)c1ccc(N2C(=O)c3ccccc3[C@H](C(=O)O)[C@H]2c2ccc3ccccc3c2)cc1` (racemic), the IC50 in series [6] was more than 20 µM.

In turn, `CN(C)c1ccc([C@@H]2[C@@H](C(=O)O)c3ccccc3C(=O)N2c2ccc3c(c2)CCC3)cc1` (racemic) returned an IC50 in series [6] of more than 20 µM.
